rRNA inh HTS: inhibits bacterial ribosomal RNA function over humanized ribosomes. hit rate 1.6% among 350,000. GFP signal change (wild-type ribosome), % (test concentration not listed). E. coli WT GFP vs humanized-ribosome RFP mutants, fluorescence, 24 h; active compounds read low; DMSO median 0, no signal -100;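 active means significant combined selectivity score with lowered wild-type GFP, culture density cut under 30%, mutant RFP and density less affected; inactive means any of these conditions unmet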
CFTR F508del cor: CFTR F508del correction in bronchial cells; CFBE cells, YFP halide quenching; stimulated with forskolin plus potentiator P3; % fluorescence drop versus neutral controls; activity (quench increase), % at 7.58 µM; hit rate 0.36% among 350,000; AID 720511;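 active means mean added fluorescence quench of at least 8% versus neutral control, with both replicates also reaching 8%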;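 further: cells transiently co-express mutant CFTR-F508del with the halide-sensitive YFP; corrector assay measuring rescue of mutant channel to the surface after 24 h compound exposure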
ERAP1 inh: blocks human ERAP1 aminopeptidase activity; inhibition, % at 10.7 µM; recombinant ERAP1, Leu-AMC fluorescence, 60 min; Q9NZ08; hit rate 0.15% among 340,000;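 active means mean replicate inhibition of at least 30%, or all replicates individually reaching that 30% level; inactive means mean below 30% and not every replicate reaching it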
SIRT5 block: sirtuin-5 (human) deacylase inhibition | Purified SirT5, succinyl-peptide AMC, trypsin-coupled fluorescence | inhibition, % at 15 µM | Q9NXA8 | hit rate 1.1% among 330,000; in the data active means inhibition above about 15%
Target sequence (Q9NXA8 whole entry, looked up): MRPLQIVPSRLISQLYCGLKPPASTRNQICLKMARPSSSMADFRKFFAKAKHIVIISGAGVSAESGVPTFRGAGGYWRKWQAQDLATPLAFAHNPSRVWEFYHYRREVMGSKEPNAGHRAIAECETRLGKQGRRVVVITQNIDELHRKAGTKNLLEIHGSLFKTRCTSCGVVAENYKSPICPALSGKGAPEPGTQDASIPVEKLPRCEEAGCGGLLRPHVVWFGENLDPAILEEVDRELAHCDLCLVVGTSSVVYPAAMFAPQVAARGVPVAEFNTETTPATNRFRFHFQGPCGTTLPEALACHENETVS
S100A4 MyoIIA: blocks human S100A4 binding to myosin IIA peptide. P26447. hit rate 0.14% among 360,000. inhibition, % at 10.7 µM. S100A4/TAMRA-MyoIIA peptide fluorescence polarization;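 active means mean inhibition of at least 70% across replicates, with every replicate also reaching that level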
Target sequence (P26447 whole entry, looked up): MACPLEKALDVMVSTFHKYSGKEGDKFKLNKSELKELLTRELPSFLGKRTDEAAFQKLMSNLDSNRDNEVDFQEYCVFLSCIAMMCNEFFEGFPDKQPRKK
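Material: S100A4 monomer protein | Medium: HEPES pH 7.2 with CaCl2, KCl, NaCl, DTT, Triton | Reagent: Labelled myosin peptide probe, 5 nM | Doses: One dose per compound | Times: 5 min incubation before reading | Benchmarks: Neutral control DMSO, positive control TFP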
Numbers stand for hits; – = inactive; · = no result shown; ! = not confirmed by another sample. This is a sample that favours compounds with a hit; in the whole collection about 3.1% have one here.

SMILES	rRNA inh HTS	CFTR F508del cor	ERAP1 inh	SIRT5 block	S100A4 MyoIIA
C=CCc1ccc(OCCCCN2CC(C)CC(C)C2)c(OC)c1 (stereo unspecified)	-22	–	–	–	–
COC(=O)CN1C(=S)N(c2ccc(Cl)cc2)C(=O)C1CC(=O)Nc1ccc(F)cc1 (stereo unspecified)	-24.9	·	–	–	–
CS(=O)(=O)N(CC(=O)N1CCOCC1)c1cccc(Cl)c1	–	–	34.3	–	–
COc1ccccc1C1CC(=O)Oc2cc(C)c(Cl)cc21 (stereo unspecified)	-21	–	·	–	–
S=C(Nc1ccccn1)NC1CCCC1	–	–	–	–	–
O=S(=O)(O)c1cc(O)c(N=Nc2ccc(O)cc2O)c2ccccc12	–	–	–	31	–
CN(C)CCCNc1c2ccccc2nc2ccccc12	–	18	–	–	–
COC(=O)c1cc(OC)c(OC)cc1NC(=O)c1csc(C)c1	–	–	–	–	–
Cc1ccc(Cc2c(-c3ccc(Br)cc3)nc3ccc(Cl)cn23)cc1	-27	–	·	–	–
O=C(CN1CCOCC1)Nc1nc(-c2ccc3c(c2)CCN3S(=O)(=O)c2ccccc2)cs1	–	·	–	–	–
O=C(Nc1ccccc1)N1CC(=O)N2[C@H](CO)[C@@H](c3ccc(C#CC4CCCC4)cc3)[C@@H]2C1	–	–	–	–	–
CCCNC(=O)[C@@H]1N[C@@H]2c3ccc(C4=CCCC4)c(=O)n3C[C@@H]2[C@H]1CO	–	–	–	–	–
CCN(CC(=O)Nc1ccc(OC)cc1)CC(=O)Nc1cccc(C#N)c1	–	–	–	–	–
Cn1nnnc1N=N/C(=N/Nc1ccccc1)c1ccccc1	–	12.6	·	–	–
C[C@@H]1CN([C@H](C)CO)C(=O)c2cc(NC(=O)Cn3cnnn3)ccc2O[C@@H]1CN(C)S(=O)(=O)c1cn(C)cn1	–	–	–	–	–
O=C(CCN1CCCCC1)NCC[C@H]1CC[C@H](NS(=O)(=O)c2cccc(F)c2)[C@H](CO)O1	–	–	–	–	–
CN1C(=O)/C(=C2\SC(N3CCCCCC3)=NC2=O)c2ccccc21	–	·	–	32.1	–
COc1ccc(/C=N/NC(=O)c2ccc(COc3ccccc3Cl)o2)cc1	–	·	–	–	–
CCC(=O)N1[C@@H](CO)[C@@H](c2ccc(-c3ccccc3)cc2)[C@@H]1CN(CC)C(C)=O	–	–	–	–	–
COc1ccc(OC)c(C(=O)Cn2nnc(-c3ccc(N4CCOCC4)cc3)n2)c1	–	10	–	–	–
NC(=O)NC(c1ccccc1)c1cccc2ccccc12 (stereo unspecified)	-33	–	–	–	–
Cc1ccc(S(=O)(=O)N(C)C[C@H]2Oc3ccc(NC(=O)CCCN(C)C)cc3CC(=O)N([C@H](C)CO)C[C@@H]2C)cc1	–	–	–	–	–
O=C(NCCOc1ccccc1F)c1cc([N+](=O)[O-])ccc1N1CCOCC1	–	8.3	–	–	–
C[C@@H]1CN([C@@H](C)CO)C(=O)Cc2cc(NS(=O)(=O)c3cccs3)ccc2O[C@H]1CN(C)S(C)(=O)=O	–	–	–	–	–
S=C(Nc1ccccn1)NC1CCCCC1	-23	–	–	–	–
SMILES	rRNA inh HTS	CFTR F508del cor	ERAP1 inh	SIRT5 block	S100A4 MyoIIA
O=C(NCC1CCCO1)c1ccc(Cl)c(S(=O)(=O)Nc2ccccc2)c1 (stereo unspecified)	–	–	–	–	–
COc1ccc(Br)c(C(=O)OCC(=O)N2CCC(Cc3ccccc3)CC2)c1	-35	–	–	–	–
C[C@H](CO)N1C[C@H](C)[C@@H](CN(C)S(=O)(=O)c2ccc(F)cc2)OCc2ccccc2-c2ccccc2C1=O	–	·	·	·	·
S=C(NCCc1ccccn1)Nc1cc(Cl)cc(Cl)c1	-32	–	–	–	–
O=C(O)/C(=C\c1ccc2ccccc2c1)c1cccc2ccccc12	-47.0	–	–	–	–
Cc1c(CCC(=O)NCC(=O)O)c(=O)oc2cc3occ(-c4ccccc4)c3cc12	-20	–	–	–	–
CNC[C@H]1Oc2ccc(NC(=O)Nc3ccc(C(F)(F)F)cc3)cc2C(=O)N([C@@H](C)CO)C[C@@H]1C	–	–	–	–	–
NS(=O)(=O)c1ccc(NC(=O)N2c3ccccc3Sc3ccccc32)cc1	-45.5	–	–	–	–
COc1ccc(N2CCN(Cc3nc(Cc4cccc(F)c4)no3)C(C)C2)cc1 (stereo unspecified)	-23	–	–	–	–
CN1CCN(c2ccc(NC(=O)c3ccc([N+](=O)[O-])o3)cc2Cl)CC1	–	–	–	–	–
Cc1noc(C)c1NC(=O)Nc1ccc2c(c1)C(=O)N([C@@H](C)CO)C[C@@H](C)[C@@H](CN(C)C(=O)Nc1ccc3c(c1)OCO3)O2	–	–	–	–	–
COc1cc(C(=O)NNC(=S)NC(=O)/C=C/c2ccccc2)cc(OC)c1OC	-14.9	·	–	–	–
O=C(N/N=C/c1ccccc1O)C1SCCCS1	-14.2	–	–	–	–
Cc1cc(NC(=O)c2c(F)cccc2Cl)no1	–	–	–	–	–
C[C@@H]1CN([C@@H](C)CO)C(=O)c2cccc(NC(=O)c3ccncc3)c2O[C@@H]1CN(C)Cc1ccc(-c2ccccc2)cc1	-19!	–	–	–	–
COc1ccc(CNS(=O)(=O)c2ccc3c(c2)NC(=O)C(C)S3)cc1 (stereo unspecified)	-19.1	–	–	–	–
S=C(c1ccc(-c2ccc(Br)cc2)o1)N1CCOCC1	-30	–	–	–	–
O=C(Nc1ccc(-c2ccccc2)cc1)[C@@H]1[C@@H](CO)[C@@H]2Cn3c(cccc3=O)[C@@H]2N1CC1CCCCC1	–	–	–	–	–
Cn1nc(C(=O)Nc2ccc(Cl)c(S(=O)(=O)N3CCOCC3)c2)c2ccccc2c1=O	–	–	–	–	–
O=C(c1cccnc1)N1CC[C@@H]2[C@@H](CO)Nc3ccc(C4=CCCCC4)cc3[C@@H]21	–	–	–	17	–
COc1ccc(NC(=O)N(C)C[C@@H]2OCCCC[C@@H](C)Oc3ccc(NC(=O)Nc4ccc5c(c4)OCO5)cc3C(=O)N([C@H](C)CO)C[C@H]2C)cc1	–	–	–	15	–
O=C(Nc1cccc(O)c1)c1cc(-c2ccccc2Cl)on1	-25	–	–	–	–
COc1ccc(CN(C)C[C@H]2OCCCC[C@H](C)Oc3ccc(N(C)C)cc3C(=O)N([C@H](C)CO)C[C@H]2C)cc1	–	–	–	22	–
C[C@@H]1CN([C@@H](C)CO)C(=O)Cc2cc(NC(=O)Nc3ccc4c(c3)OCO4)ccc2O[C@H]1CN(C)Cc1ccncc1	–	–	–	–	–
COc1ccc(CNC(=O)C(c2ccncc2)N(C(=O)Cc2cccs2)c2cccc(C)c2)cc1 (stereo unspecified)	–	–	–	–	–
CCOC(=O)C1CCCN(C(=S)Nc2ccc(Nc3ccccc3)cc2)C1 (stereo unspecified)	-29.9	–	–	–	–
N#C[C@H]1[C@@H](c2ccccc2C2=CCCC2)[C@@H](CO)N1C(=O)CN1CCOCC1	–	–	–	–	–
